According to ChEMBL document CHEMBL2069282, “Sugar-modified derivatives of cytostatic 7-(het)aryl-7-deazaadenosines: 2'-C-methylribonucleosides, 2'-deoxy-2'-fluoroarabinonucleosides, arabinonucleosides and 2'-deoxyribonucleosides” (Bioorg Med Chem, 2012):
pEC50, pIC50: −log10 of the molar value.

Experiments:
[1] = Selectivity index, ratio of CC50 for human HuH7 cells to EC50 for Hepatitis C virus subtype 1a replicons; type: toxicity, cell-based, Huh-7; details: read-out: Ratio CC50/EC50
[2] = Selectivity index, ratio of CC50 for human HuH7 cells to EC50 for Hepatitis C virus subtype 1b replicons; type: toxicity, cell-based, Huh-7; details: read-out: Ratio CC50/EC50
[3] = test system: Hepatitis C virus; assay: Antiviral activity against Hepatitis C virus subtype 1a replicons infected in human HuH7 cells assessed as reduction in viral RNA levels by Rt-PCR; type: functional, organism-based, Hepacivirus hominis; details: Huh-7
[4] = Toxicity against human HuH7 cells incubated for 3 days by CellTiter 96 AQueous One Solution cell proliferation assay; type: cell-based, Huh-7
[5] = test system: Hepatitis C virus; assay: Antiviral activity against Hepatitis C virus subtype 1b replicons infected in human HuH7 cells assessed as reduction in viral RNA levels by Rt-PCR; type: functional, organism-based, Hepacivirus hominis; details: genotype 1b, Huh-7
[6] = Cytotoxicity against human HeLaS3 cells incubated for 3 days by XTT assay; type: functional, cell-based; details: HeLa S3, 72 h
Outline: (§1)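 Cell viability read by a metabolic XTT tetrazolium method after 3-day incubation of cells with compound. Values are from 2–4 independent experiments.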

[7] = test system: HepG2; assay: Cytotoxicity against human HepG2 cells incubated for 3 days by XTT assay; type: functional, cell-based; details: HepG2, 72 h; outline: as §1
[8] = test system: HL-60; assay: Cytotoxicity against human HL60 cells incubated for 3 days by XTT assay; type: functional, cell-based; details: HL-60, 72 h; outline: as §1
[9] = test system: CCRF-CEM; assay: Cytotoxicity against human CCRF-CEM cells incubated for 3 days by XTT assay; type: functional, cell-based; details: 72 h; outline: as §1
[10] = test system: NCI-H23; assay: Cytostatic activity against human NCI-H23 cells incubated for 3 days by SRB assay; type: functional; details: NCI-H23, 72 h
[11] = test system: HCT-116; assay: Cytostatic activity against human HCT116 cells incubated for 3 days by SRB assay; type: functional; details: HCT-116, 72 h
[12] = Cytostatic activity against human Hs578 cells incubated for 3 days by SRB assay; type: functional; details: Hs578, 72 h
[13] = test system: DU-145; assay: Cytostatic activity against human DU145 cells incubated for 3 days by SRB assay; type: functional; details: DU-145, 72 h

| pEC50 [3] | pEC50 [5] | GI50 [10] | GI50 [11] | GI50 [13] | Structure (SMILES) | selectivity ratio [1] | selectivity ratio [2] | CC50 at 72 h [4] | pIC50 [6] | pIC50 [7] | pIC50 [8] | pIC50 [9] | GI50 [12] |
| --- | --- | --- | --- | --- | --- | --- | --- | --- | --- | --- | --- | --- | --- |
| 4.45 | 4.57 |  |  |  | C[C@@]1(O)[C@H](O)[C@@H](CO)O[C@H]1n1cc(-c2ccccc2)c2c(N)ncnc21 | < 10 | < 10 | > 44 µM |  |  |  |  |  |
| 4.60 | 4.65 |  |  |  | Nc1ncnc2c1c(-c1ccoc1)cn2[C@@H]1O[C@H](CO)[C@@H](O)[C@@H]1O | < 10 | < 10 | > 44 µM | 5.08 | 5.21 | < 5.00 | 5.33 |  |
| 6.43 | 6.42 | 0.79 µM | 6.65 µM | 3.38 µM | C[C@@]1(O)[C@H](O)[C@@H](CO)O[C@H]1n1cc(I)c2c(N)ncnc21 | 65 | 65 | 19.8 µM | 5.12 |  | < 5.00 | 5.36 | 4.39 µM |
| 4.92 | 5.03 |  |  |  | COc1ccc(-c2cn([C@@H]3O[C@H](CO)[C@@H](O)[C@@]3(C)O)c3ncnc(N)c23)cc1 | < 10 | < 10 | > 44 µM |  |  |  |  |  |
| 4.61 | 4.62 |  |  |  | C[C@@]1(O)[C@H](O)[C@@H](CO)O[C@H]1n1cc(-c2cccc3ccccc23)c2c(N)ncnc21 | < 10 | < 10 | > 44 µM |  |  |  |  |  |
| 5.31 | 5.27 |  |  |  | C[C@@]1(O)[C@H](O)[C@@H](CO)O[C@H]1n1cc(-c2ccc3ccccc3c2)c2c(N)ncnc21 | < 10 | < 10 | 20.1 µM | < 5.00 |  | < 5.00 | 5.40 |  |
|  | 5.05 | 6.08 µM | > 10 µM | 8.89 µM | C[C@@]1(O)[C@H](O)[C@@H](CO)O[C@H]1n1cc(-c2ccco2)c2c(N)ncnc21 | < 10 | < 10 | 49.6 µM |  |  |  |  | 9.05 µM |
|  | 4.85 |  |  |  | C[C@@]1(O)[C@H](O)[C@@H](CO)O[C@H]1n1cc(-c2cccs2)c2c(N)ncnc21 | < 10 | < 10 | 48.1 µM |  |  |  |  |  |
| 4.74 | 4.91 |  |  |  | C[C@@]1(O)[C@H](O)[C@@H](CO)O[C@H]1n1cc(-c2ccoc2)c2c(N)ncnc21 | < 10 | < 10 | > 44 µM |  |  |  |  |  |
| 4.44 | 4.81 |  |  |  | C[C@@]1(O)[C@H](O)[C@@H](CO)O[C@H]1n1cc(-c2ccsc2)c2c(N)ncnc21 | < 10 | < 10 | > 44 µM |  |  |  |  |  |
| 5.21 | 5.21 |  |  |  | C[C@@]1(O)[C@H](O)[C@@H](CO)O[C@H]1n1cc(-c2cc3ccccc3o2)c2c(N)ncnc21 | < 10 | < 10 | 29.4 µM | < 5.00 |  | < 5.00 | 5.11 |  |
| 4.58 | 4.36 |  |  |  | Nc1ncnc2c1c(-c1ccccc1)cn2[C@@H]1O[C@H](CO)[C@@H](O)[C@@H]1F | < 10 | < 10 | > 44 µM |  |  |  |  |  |
| 4.80 | 4.92 | > 10 µM | > 10 µM | 8.52 µM | Nc1ncnc2c1c(-c1ccco1)cn2[C@@H]1O[C@H](CO)[C@@H](O)[C@@H]1F | < 10 | < 10 | > 44 µM |  |  |  |  | 8.49 µM |
| 5.55 | 5.39 |  |  |  | Nc1ncnc2c1c(-c1cccs1)cn2[C@@H]1O[C@H](CO)[C@@H](O)[C@@H]1F | < 10 | < 10 | 42.9 µM | 5.25 | < 5.00 | < 5.00 | 5.12 |  |
| 4.43 | 4.77 |  |  |  | Nc1ncnc2c1c(-c1ccoc1)cn2[C@@H]1O[C@H](CO)[C@@H](O)[C@@H]1F | < 10 | < 10 | > 44 µM |  |  |  |  |  |
| 4.96 | 4.97 |  |  |  | Nc1ncnc2c1c(-c1ccsc1)cn2[C@@H]1O[C@H](CO)[C@@H](O)[C@@H]1F | < 10 | < 10 | 24.4 µM |  |  |  |  |  |
| 4.65 | 5.07 |  |  |  | Nc1ncnc2c1c(-c1cn[nH]c1)cn2[C@@H]1O[C@H](CO)[C@@H](O)[C@@H]1F | < 10 | < 10 | > 44 µM | < 5.00 |  | < 5.00 | 5.04 |  |
| 6.44 | 6.44 | 0.048 µM | 0.108 µM | 0.002 µM | C#Cc1cn([C@@H]2O[C@H](CO)[C@@H](O)[C@@H]2F)c2ncnc(N)c12 | < 10 | < 10 | 2.68 µM | 6.66 |  | 6.70 | 6.74 | 0.065 µM |
| 5.74 | 6.04 | 5.36 µM | 7.64 µM | 9.41 µM | Nc1ncnc2c1c(-c1cnn[nH]1)cn2[C@@H]1O[C@H](CO)[C@@H](O)[C@@H]1F | < 10 | < 10 | 10.9 µM | 5.18 |  | < 5.00 | 5.46 | 1.82 µM |
| 5.86 | 5.86 |  |  |  | Nc1ncnc2c1c(I)cn2[C@@H]1O[C@H](CO)[C@@H](O)[C@@H]1O | < 10 | < 10 | 9.97 µM | 5.50 | 5.21 | 5.19 | 5.15 |  |
| < 4.36 | < 4.36 |  |  |  | Nc1ncnc2c1c(-c1ccccc1)cn2[C@@H]1O[C@H](CO)[C@@H](O)[C@@H]1O | < 10 | < 10 | > 44 µM |  |  |  |  |  |
| 5.47 | 5.52 |  |  |  | Nc1ncnc2c1c(-c1ccco1)cn2[C@@H]1O[C@H](CO)[C@@H](O)[C@@H]1O | < 10 | < 10 | > 44 µM | 5.12 | 5.18 | < 5.00 | 5.18 |  |
| 4.45 | 4.69 |  |  |  | Nc1ncnc2c1c(-c1cccs1)cn2[C@@H]1O[C@H](CO)[C@@H](O)[C@@H]1O | < 10 | < 10 | > 44 µM | 5.27 | 4.91 | 4.87 | 5.37 |  |
| 4.42 | 4.47 |  |  |  | Nc1ncnc2c1c(-c1ccsc1)cn2[C@@H]1O[C@H](CO)[C@@H](O)[C@@H]1O | < 10 | < 10 | > 44 µM | 5.15 | < 4.82 | 4.89 | 5.51 |  |
| 4.96 | 5.38 |  |  |  | Nc1ncnc2c1c(-c1ccco1)cn2[C@H]1C[C@H](O)[C@@H](CO)O1 | < 10 | < 10 | > 44 µM |  |  |  |  |  |
| 5.12 | 5.29 |  |  |  | Nc1ncnc2c1c(-c1cccs1)cn2[C@H]1C[C@H](O)[C@@H](CO)O1 | < 10 | < 10 | > 44 µM |  |  |  |  |  |
| 4.62 | 5.28 |  |  |  | Nc1ncnc2c1c(-c1ccoc1)cn2[C@H]1C[C@H](O)[C@@H](CO)O1 | < 10 | < 10 | > 44 µM |  |  |  |  |  |
| 4.94 | 5.23 |  |  |  | Nc1ncnc2c1c(-c1ccsc1)cn2[C@H]1C[C@H](O)[C@@H](CO)O1 | < 10 | < 10 | > 44 µM |  |  |  |  |  |

| Structure (SMILES) | pEC50 [3] | pEC50 [5] | GI50 [10] | GI50 [11] | GI50 [13] | selectivity ratio [1] | selectivity ratio [2] | CC50 at 72 h [4] | pIC50 [6] | pIC50 [7] | pIC50 [8] | pIC50 [9] | GI50 [12] |
| --- | --- | --- | --- | --- | --- | --- | --- | --- | --- | --- | --- | --- | --- |
| C#Cc1cn([C@@H]2O[C@H](CO)[C@@H](O)[C@@H]2O)c2ncnc(N)c12 | 5.81 | 5.76 |  |  |  | < 10 | < 10 | 17.4 µM | 5.42 | 5.01 | < 5.00 | < 5.00 |  |
